Active and inactive are the calls of the source.
Legend:
Candida albicans [1] = assay: Upregulation of Mitochondrial 2-enoyl thioester reductase expression in Candida albicans SC5314 at 200 uM after 24 hrs by MALDI-TOF MS; format: functional, organism-based
In short: (§1)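 SC5314 grown overnight at 30°C, 120 rpm, in yeast nitrogen base (pH 7.0) with 50 mM glucose. Cells were washed in PBS and adjusted to OD600 0.1, then treated 24 h with farnesol from a methanol dilution; controls received methanol. Proteomes of treated and untreated cells were compared by 2-D SDS-PAGE and MALDI-TOF MS, with ProFound searches of the NCBI nonredundant database. Spots changed at least 1.5-fold in three independent experiments were counted.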

Candida albicans [2] = assay: Upregulation of POR1 expression in Candida albicans SC5314 at 200 uM after 24 hrs by MALDI-TOF MS; format: functional, organism-based; in short: as §1
Candida albicans [3] = assay: Induction of ROS accumulation in mitochondria of Candida albicans SC5314 at 100 uM after 3 hrs by Fluorescence analysis; format: functional
In short: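 Cells were exposed 3 h to 40, 100 or 200 μM farnesol, with methanol control and H2O2 positive control. Washed cells were stained 30 min in the dark with a mix of dichlorodihydrofluorescein diacetate, propidium iodide and calcofluor white, then washed and viewed by confocal microscopy. % green (ROS) cells of all cells was scored, with red (necrotic) cells scored separately.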

Candida albicans [4] = assay: Upregulation of Aryl-alcohol dehydrogenase expression in Candida albicans SC5314 at 40 uM after 24 hrs by MALDI-TOF MS; format: functional, organism-based
In short: (§2)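 Overnight YNB-glucose SC5314 culture, PBS-washed, adjusted to OD600 0.1 and treated 24 h with 40 or 200 μM farnesol (methanol in controls). Proteomes were compared with untreated cells by 2D SDS-PAGE and MALDI-TOF MS, searched against NCBI nonredundant database. Spots were counted as changed at ≥1.5-fold in three independent experiments.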

Candida albicans [5] = assay: Upregulation of NADH-cytochrome b5 reductase expression in Candida albicans SC5314 at 200 uM after 24 hrs by MALDI-TOF MS; format: functional, organism-based; in short: as §1
Candida albicans [6] = assay: Upregulation of Manganese superoxide dismutase expression in Candida albicans SC5314 at 200 uM after 24 hrs by MALDI-TOF MS; format: functional, organism-based; in short: as §1
Candida albicans [7] = assay: Upregulation of Putative mitochondrial […] expression in Candida albicans SC5314 at 200 uM after 24 hrs by MALDI-TOF MS; format: functional, organism-based; in short: as §1
Candida albicans [8] = assay: Upregulation of 6-Phosphogluconate dehydrogenase expression in Candida albicans SC5314 at 40 uM after 24 hrs by MALDI-TOF MS; format: functional, organism-based; in short: as §2
Candida albicans [9] = assay: Upregulation of Branched chain amino acid transaminase expression in Candida albicans SC5314 at 40 uM after 24 hrs by MALDI-TOF MS; format: functional, organism-based; in short: as §2
Candida albicans [10] = assay: Antiproliferative activity against Candida albicans SC5314 assessed as cell killing after 24 hrs by MTS assay; format: functional
In short: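 SC5314 grown overnight in YNB (pH 7.0) with 50 mM glucose at 30°C, 120 rpm, washed in PBS. Suspensions at 1 × 10⁷ cells/ml exposed to farnesol at final 0, 10, 40, 100, 200, 300 μM for 24 h at 30°C with shaking, with methanol vehicle controls. MTS reagent added for 4 h at 37°C, A490 read, and % killed cells calculated.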

Candida albicans [11] = assay: Induction of apoptosis in Candida albicans SC5314 assessed as cell death level at 200 uM after 3 hrs by Fluorescence analysis; format: functional
In short: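 Washed, OD600 0.1 SC5314 cells (overnight culture at 30°C in YNB pH 7.0 with 50 mM glucose) exposed 3 h to farnesol, with methanol vehicle and H2O2 controls. Stained 30 min in the dark with a mix of dichlorodihydrofluorescein diacetate, propidium iodide and calcofluor white, then PBS-washed. Confocal imaging; red propidium iodide-stained cells scored as a percentage of all cells.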

Candida albicans [12] = assay: Downregulation of Pyruvate kinase expression in Candida albicans SC5314 at 200 uM after 24 hrs by MALDI-TOF MS; format: functional, organism-based; in short: as §2
Candida albicans [13] = assay: Downregulation of ATP synthase subunit D expression in Candida albicans SC5314 at 200 uM after 24 hrs by MALDI-TOF MS; format: functional, organism-based; in short: as §2
Candida albicans [14] = assay: Upregulation of Pyruvate decarboxylase expression in Candida albicans SC5314 at 40 uM after 24 hrs by MALDI-TOF MS; format: functional, organism-based; in short: as §1
Candida albicans [15] = assay: Induction of apoptosis in Candida albicans SC5314 assessed as mitochondrial degradation at 40 uM after 3 hrs by Fluorescence analysis; format: functional
In short: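 Farnesol-exposed SC5314 (40, 100, 200 μM; methanol control, H2O2 positive control) stained with a MitoPT mitochondrial permeability transition dye per kit instructions. Cells imaged by confocal microscopy: red mitochondrial aggregates in healthy cells, dispersed green signal in apoptotic cells. Percentage of cells with degradation was recorded.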

Candida albicans [16] = assay: Upregulation of Glutathione reductase expression in Candida albicans SC5314 at 200 uM after 24 hrs by MALDI-TOF MS; format: functional, organism-based; in short: as §2
Candida albicans [17] = assay: Downregulation of GRE3 expression in Candida albicans SC5314 at 40 uM after 24 hrs by MALDI-TOF MS; format: functional, organism-based; in short: as §2
Candida albicans [18] = assay: Downregulation of Enolase expression in Candida albicans SC5314 at 40 uM after 24 hrs by MALDI-TOF MS; format: functional, organism-based; in short: as §2
Candida albicans [19] = assay: Induction of apoptosis in Candida albicans SC5314 at 100 uM after 24 hrs by TUNEL assay; format: functional
In short: (§3)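 After 24 h in farnesol (40, 100, 200 μM), cells were PBS-washed, fixed in 4% paraformaldehyde (pH 7.4) 1 h at 20°C, and permeabilized 2 min on ice. They were labeled with 9:1 label:enzyme TUNEL mix 1 h at 37°C in the dark and examined by fluorescence microscopy at 515–565 nm. Flow cytometry counted % positive of 30,000 gated cells, gates set by no-enzyme and DNase-treated controls.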

Candida albicans [20] = assay: Upregulation of Alcohol dehydrogenase expression in Candida albicans SC5314 at 40 uM after 24 hrs by MALDI-TOF MS; format: functional, organism-based; in short: as §2
Candida albicans [21] = assay: Induction of apoptosis in Candida albicans SC5314 at 200 uM after 24 hrs by TUNEL assay; format: functional; in short: as §3
Candida albicans [22] = assay: Downregulation of Riboflavin synthase expression in Candida albicans SC5314 at 40 uM after 24 hrs by MALDI-TOF MS; format: functional, organism-based; in short: as §2
Candida albicans [23] = assay: Upregulation of Heat shock protein 60 expression in Candida albicans SC5314 at 200 uM after 24 hrs by MALDI-TOF MS; format: functional, organism-based; in short: as §2
Candida albicans [24] = assay: Upregulation of Putative Rho protein GDP dissociation factor expression in Candida albicans SC5314 at 200 uM after 24 hrs by MALDI-TOF MS; format: functional, organism-based; in short: as §1
Candida albicans [25] = assay: Induction of apoptosis in Candida albicans SC5314 assessed as activation of caspase activity at 40 uM after 3 hrs by Fluorescence analysis; format: functional
In short: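 Active caspases in farnesol-exposed cells (40, 100, 200 μM; methanol control, H2O2 positive control) were detected with a FLICA kit per manufacturer. Cells were examined by confocal microscopy, with green-fluorescing cells counted as caspase-positive and unstained cells as nonapoptotic. Percentage of positive cells was recorded.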

Measured: Activity

CC(C)=CCC/C(C)=C/CC/C(C)=C/CO [FARNESOL]
5%: Candida albicans [25]
10.2%: Candida albicans [19]
80%: Candida albicans [3]
35%: Candida albicans [11]
14.5%: Candida albicans [21]
90%: Candida albicans [15]
60%: Candida albicans [10]
active: all other assays above
